Experimental data published in ChEMBL document CHEMBL4316597, “Design, Synthesis, and Biological Evaluation of Itaconic Acid Derivatives as Potential Anti-Influenza Agents” (J Med Chem, 2019).
pEC50: −log10 of the molar value.

Legend:
Influenza A virus [1] = assay: Antiviral activity against oseltamivir resistant-Influenza A virus A/TW/7855/09 (H1N1) infected in MDCK cells after 72 hrs by crystal violet-staining based assay; assay type: functional, organism-based
Method in brief: (§1)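 Cells seeded at 2 × 10^4/well in E10 (DMEM, 10% FBS), 16–24 h at 37 °C/5% CO2, washed with DPBS, then infected at nine-fold TCID50 with or without serial compound concentrations. Influenza is run in MDCK and enterovirus/rhinovirus in RD. Incubated 72 h, fixed in 4% paraformaldehyde, stained with 0.1% crystal violet, and read for cell density. EC50 = 50% CPE inhibition by Reed–Muench; mean ± S.D. of at least three runs.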

[2] = Selectivity ratio of CC50 for MDCK cells to EC50 for oseltamivir resistant-Influenza A virus A/TW/6663/09 (H1N1); assay type: toxicity; settings: dog, read-out: Ratio CC50/EC50
Method in brief: (§2)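 MDCK cells (2 × 10^4/well, E10, 16–24 h) infected at nine-fold TCID50 with compound for 72 h, 37 °C, 5% CO2. Cells were fixed in 4% paraformaldehyde and stained with crystal violet; EC50 is from Reed–Muench. For CC50, cells had compound alone for 72 h, then MTT 3 h, DMSO, A570, Reed–Muench. SI = CC50/EC50; three independent experiments.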

[3] = Selectivity ratio of CC50 for MDCK cells to EC50 for oseltamivir resistant-Influenza A virus A/TW/7855/09 (H1N1); assay type: toxicity; settings: dog, read-out: Ratio CC50/EC50; method in brief: as §2
Influenza A virus [4] = assay: Antiviral activity against oseltamivir resistant-Influenza A virus A/TW/6663/09 (H1N1) infected in MDCK cells after 72 hrs by crystal violet-staining based assay; assay type: functional, organism-based; method in brief: as §1

In the case of `C=C(CC(=O)Nc1ccc(F)cc1F)C(=O)Nc1ccc(F)cc1F`, the pEC50 (Influenza A virus [1]) was 5.59, the selectivity ratio [2] was 18 and the selectivity ratio [3] was 33. For the same molecule, the pEC50 (Influenza A virus [4]) was 5.32.
